≈ marks a conversion by molar mass, not a printed value. Calls of active or inactive are those of the source. The rule behind the calls is not given here.
Key:
Aspergillus fumigatus [1] = experiment: Antimicrobial activity against Aspergillus fumigatus by agar diffusion method; format: functional
In short: (§1)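 Agar diffusion on plates against bacteria and fungi. MIC taken as the lowest concentration giving no visible growth on the plate.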

Aspergillus fumigatus [2] = experiment: Antimicrobial activity against Aspergillus fumigatus at 1.25 ug/mL by agar diffusion method; format: functional; settings: read-out: IZ
[3] = Antioxidant activity assessed as inhibition of peroxynitrite-mediated 3-nitrotyrosine formation by HPLC; format: functional
In short: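 Tyrosine and peroxynitrite, each 100 µM, reacted with compound at 0–300 µM in 100 mM phosphate buffer pH 7.4 at 37 °C for 15 min. Peroxynitrite made from acidified H2O2 plus KNO2, quenched with NaOH, and kept on ice no longer than 30 min before use.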

Staphylococcus aureus [4] = experiment: Antimicrobial activity against Staphylococcus aureus at 1.25 ug/mL by agar diffusion method; format: functional; settings: read-out: IZ
[5] = target: T1, DNA topoisomerase 1 (Homo sapiens) (UniProt P11387); experiment: Inhibition of topoisomerase 1 relative to etoposide
T1 sequence (whole entry): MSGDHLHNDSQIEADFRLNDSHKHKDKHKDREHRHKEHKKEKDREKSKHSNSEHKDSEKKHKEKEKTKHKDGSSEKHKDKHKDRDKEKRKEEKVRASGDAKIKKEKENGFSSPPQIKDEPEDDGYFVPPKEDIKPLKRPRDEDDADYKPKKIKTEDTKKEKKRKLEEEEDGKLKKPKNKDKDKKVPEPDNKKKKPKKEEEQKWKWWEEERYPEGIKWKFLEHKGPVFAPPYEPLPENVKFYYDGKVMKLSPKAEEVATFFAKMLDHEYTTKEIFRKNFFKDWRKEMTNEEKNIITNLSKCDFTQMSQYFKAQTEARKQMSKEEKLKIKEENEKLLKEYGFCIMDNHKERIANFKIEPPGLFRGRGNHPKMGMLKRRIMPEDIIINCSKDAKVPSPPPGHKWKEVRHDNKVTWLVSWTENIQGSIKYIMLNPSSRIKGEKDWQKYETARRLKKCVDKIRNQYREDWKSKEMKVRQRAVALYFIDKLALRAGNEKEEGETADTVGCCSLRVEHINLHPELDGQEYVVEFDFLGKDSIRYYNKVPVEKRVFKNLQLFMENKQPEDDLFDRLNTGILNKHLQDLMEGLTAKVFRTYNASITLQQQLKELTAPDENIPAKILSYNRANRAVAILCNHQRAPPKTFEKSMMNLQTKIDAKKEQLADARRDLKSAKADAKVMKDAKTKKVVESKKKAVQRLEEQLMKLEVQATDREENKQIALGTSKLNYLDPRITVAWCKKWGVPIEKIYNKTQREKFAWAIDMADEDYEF

Escherichia coli [6] = experiment: Antimicrobial activity against Escherichia coli at 2.5 ug/mL by agar diffusion method; format: functional; settings: read-out: IZ
Pseudomonas aeruginosa [7] = experiment: Antimicrobial activity against Pseudomonas aeruginosa at 1.25 ug/mL by agar diffusion method; format: functional; settings: read-out: IZ
[8] = test system: Radical scavenging activity; experiment: Antioxidant activity assessed as DPPH free radical scavenging activity by measuring reduction in DPPH absorbance by ELISA relative to untreated control; format: functional; design: concentration or dose not given beside the values
In short: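 Test compounds dissolved in DMSO, ascorbic acid standard in water, both serially diluted. 10 µl sample added to 90 µl of 100 µM DPPH in methanol and kept in the dark at 37 °C for 30 min. Absorbance read at 515 nm. Blank is DMSO plus DPPH. % reduction = (A_B − A_A)/A_B × 100. Run in triplicate.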

Penicillium italicum [9] = experiment: Antimicrobial activity against Penicillium italicum by agar diffusion method; format: functional; in short: as §1
[10] = target: DNA topoisomerase 2-alpha (Mus musculus) (UniProt Q01320); experiment: Inhibition of topoisomerase 2 from mouse P388 cells assessed as relaxation of pBR322 DNA by agarose gel electrophoresis relative to etoposide; format: cell-based
In short: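 Topoisomerase II purified from P388 cells. One unit relaxes 0.125 µg supercoiled pBR322 DNA, incubated with or without inhibitor at 30 °C for 1 h in 50 mM Tris-HCl pH 8.0, 100 mM KCl, 10 mM MgCl2, 0.5 mM DTT, 1 mM ATP and 30 µg/ml BSA. Products run on 0.7% agarose in TBE, stained with ethidium bromide and imaged under UV.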

Staphylococcus aureus [11] = experiment: Antimicrobial activity against Staphylococcus aureus by agar diffusion method; format: functional; in short: as §1
Escherichia coli [12] = experiment: Antimicrobial activity against Escherichia coli at 5 ug/mL by agar diffusion method; format: functional; settings: read-out: IZ
Pseudomonas aeruginosa [13] = experiment: Antimicrobial activity against Pseudomonas aeruginosa at 2.5 ug/mL by agar diffusion method; format: functional; settings: read-out: IZ
Bacillus subtilis [14] = experiment: Antimicrobial activity against Bacillus subtilis at 5 ug/mL by agar diffusion method; format: functional; settings: read-out: IZ
Penicillium italicum [15] = experiment: Antimicrobial activity against Penicillium italicum at 2.5 ug/mL by agar diffusion method; format: functional; settings: read-out: IZ
Aspergillus fumigatus [16] = experiment: Antimicrobial activity against Aspergillus fumigatus at 5 ug/mL by agar diffusion method; format: functional; settings: read-out: IZ
Penicillium italicum [17] = experiment: Antimicrobial activity against Penicillium italicum at 5 ug/mL by agar diffusion method; format: functional; settings: read-out: IZ
[18] = test system: Syncephalastrum racemosum; experiment: Antimicrobial activity against Syncephalastrum racemosum at 1.25 ug/mL by agar diffusion method; format: functional; settings: read-out: IZ
MC-38 = experiment: Antitumor activity against mouse Colon 38 cells implanted in iv dosed C57BL/6 mouse administered as single dose; format: functional, organism-based
In short: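 Female C57BL/6 mice, 6 weeks old, given about 30 mg Colon 38 tumor tissue s.c. in the flank. Randomized into groups of n = 5 when tumors reached about 300 mm3 (day 1). Compound in 5% glucose given as a single iv tail-vein dose on day 1; controls received 5% glucose. Tumor volume = (length × width²)/2 and body weight tracked.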

[19] = test system: Syncephalastrum racemosum; experiment: Antimicrobial activity against Syncephalastrum racemosum at 5 ug/mL by agar diffusion method; format: functional; settings: read-out: IZ
Candida albicans [20] = experiment: Antimicrobial activity against Candida albicans by agar diffusion method; format: functional; in short: as §1
[21] = test system: Syncephalastrum racemosum; experiment: Antimicrobial activity against Syncephalastrum racemosum by agar diffusion method; format: functional; in short: as §1
Candida albicans [22] = experiment: Antimicrobial activity against Candida albicans at 5 ug/mL by agar diffusion method; format: functional; settings: read-out: IZ
Bacillus subtilis [23] = experiment: Antimicrobial activity against Bacillus subtilis at 1.25 ug/mL by agar diffusion method; format: functional; settings: read-out: IZ
Staphylococcus aureus [24] = experiment: Antimicrobial activity against Staphylococcus aureus at 5 ug/mL by agar diffusion method; format: functional; settings: read-out: IZ
Staphylococcus aureus [25] = experiment: Antimicrobial activity against Staphylococcus aureus at 2.5 ug/mL by agar diffusion method; format: functional; settings: read-out: IZ
Penicillium italicum [26] = experiment: Antimicrobial activity against Penicillium italicum at 1.25 ug/mL by agar diffusion method; format: functional; settings: read-out: IZ
Aspergillus fumigatus [27] = experiment: Antimicrobial activity against Aspergillus fumigatus at 2.5 ug/mL by agar diffusion method; format: functional; settings: read-out: IZ
Bacillus subtilis [28] = experiment: Antimicrobial activity against Bacillus subtilis by agar diffusion method; format: functional; in short: as §1
Bacillus subtilis [29] = experiment: Antimicrobial activity against Bacillus subtilis at 2.5 ug/mL by agar diffusion method; format: functional; settings: read-out: IZ
Measles morbillivirus = experiment: Antiviral activity against Measles virus infected in intracranially dosed hamster assessed as inhibition of subacute sclerosing panencephalitis; format: functional
In short: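 Hamsters under ether anesthesia injected intracranially, into the subarachnoid space at 2 mm depth, at 5, 10 and 20 mg/kg/day for 10 days. Four animals per group sacrificed on days 1–20. Brains homogenized in PBS and centrifuged, supernatant deproteinized with ethanol, then MIC in brain tissue determined by HPLC and bioassay.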

Candida albicans [30] = experiment: Antimicrobial activity against Candida albicans at 1.25 ug/mL by agar diffusion method; format: functional; settings: read-out: IZ
Candida albicans [31] = experiment: Antimicrobial activity against Candida albicans at 2.5 ug/mL by agar diffusion method; format: functional; settings: read-out: IZ
Pseudomonas aeruginosa [32] = experiment: Antimicrobial activity against Pseudomonas aeruginosa at 5 ug/mL by agar diffusion method; format: functional; settings: read-out: IZ
Escherichia coli [33] = experiment: Antimicrobial activity against Escherichia coli by agar diffusion method; format: functional; in short: as §1
Escherichia coli [34] = experiment: Antimicrobial activity against Escherichia coli at 1.25 ug/mL by agar diffusion method; format: functional; settings: read-out: IZ
[35] = test system: Syncephalastrum racemosum; experiment: Antimicrobial activity against Syncephalastrum racemosum at 2.5 ug/mL by agar diffusion method; format: functional; settings: read-out: IZ
Hepatitis C virus = experiment: Antiviral activity against HCV by cell based replicon assay; format: functional, Hepacivirus hominis
In short: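 HCV replicon cells plated at 1×10^4 per well. Next day incubated at 37 °C with serially diluted compound in DMEM with 2% FBS and 0.5% DMSO. HCV RNA copy number measured by quantitative RT-PCR on total cellular RNA. Each point is the average of five replicates. Cytotoxicity measured by MTS in parallel.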

DNA topoisomerase 2-alpha (Mus musculus), sequence (Q01320 whole entry): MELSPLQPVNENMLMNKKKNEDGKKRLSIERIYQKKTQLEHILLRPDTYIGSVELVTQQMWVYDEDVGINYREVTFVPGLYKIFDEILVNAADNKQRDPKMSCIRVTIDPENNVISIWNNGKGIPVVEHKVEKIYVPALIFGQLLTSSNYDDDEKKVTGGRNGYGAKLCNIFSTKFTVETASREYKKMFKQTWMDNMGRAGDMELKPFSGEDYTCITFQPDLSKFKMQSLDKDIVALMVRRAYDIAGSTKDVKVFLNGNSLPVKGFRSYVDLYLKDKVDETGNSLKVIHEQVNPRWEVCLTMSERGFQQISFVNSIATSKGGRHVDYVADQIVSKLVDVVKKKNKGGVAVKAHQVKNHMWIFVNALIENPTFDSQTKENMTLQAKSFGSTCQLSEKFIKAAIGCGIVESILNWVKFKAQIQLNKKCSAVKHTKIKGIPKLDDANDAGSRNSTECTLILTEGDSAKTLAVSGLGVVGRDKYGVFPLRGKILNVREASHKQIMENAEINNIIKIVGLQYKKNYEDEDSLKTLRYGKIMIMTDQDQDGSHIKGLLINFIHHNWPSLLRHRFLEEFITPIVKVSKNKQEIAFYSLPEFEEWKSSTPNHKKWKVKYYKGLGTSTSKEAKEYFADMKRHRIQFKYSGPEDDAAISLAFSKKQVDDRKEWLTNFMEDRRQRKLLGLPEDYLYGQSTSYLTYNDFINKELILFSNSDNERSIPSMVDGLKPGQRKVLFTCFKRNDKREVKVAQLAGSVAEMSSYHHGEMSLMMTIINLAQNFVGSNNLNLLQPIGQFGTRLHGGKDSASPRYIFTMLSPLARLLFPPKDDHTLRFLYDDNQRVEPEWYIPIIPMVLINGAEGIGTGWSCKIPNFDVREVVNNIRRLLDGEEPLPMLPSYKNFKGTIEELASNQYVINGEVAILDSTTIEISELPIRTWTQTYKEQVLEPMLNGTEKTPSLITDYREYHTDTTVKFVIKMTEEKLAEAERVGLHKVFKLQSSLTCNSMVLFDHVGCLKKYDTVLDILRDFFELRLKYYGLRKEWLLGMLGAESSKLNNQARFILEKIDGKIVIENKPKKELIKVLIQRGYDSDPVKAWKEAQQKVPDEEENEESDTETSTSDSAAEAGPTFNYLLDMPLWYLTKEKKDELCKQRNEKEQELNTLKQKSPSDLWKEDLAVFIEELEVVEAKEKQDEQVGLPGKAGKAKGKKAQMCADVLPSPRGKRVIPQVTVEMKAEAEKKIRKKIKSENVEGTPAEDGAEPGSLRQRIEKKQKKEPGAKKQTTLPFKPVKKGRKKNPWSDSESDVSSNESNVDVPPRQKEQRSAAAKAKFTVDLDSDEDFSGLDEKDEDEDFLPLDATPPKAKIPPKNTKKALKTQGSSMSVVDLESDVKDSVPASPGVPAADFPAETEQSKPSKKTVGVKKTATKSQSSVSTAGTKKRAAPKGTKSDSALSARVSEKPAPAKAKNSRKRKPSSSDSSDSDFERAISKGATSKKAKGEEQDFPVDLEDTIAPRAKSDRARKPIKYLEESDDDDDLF

Q: With `Cc1cccc(N/N=C2\CCCc3ccccc3C2=O)c1` as the compound, how does the MIC (Aspergillus fumigatus [1]) read?
A: 0.313 µg/mL (≈ 1.12 µM)

Q: And the zone of inhibition at 1.25 µg/mL (Aspergillus fumigatus [2])?
A: 9 mm

Q: What about the IC50 [3] of the same compound?
A: 55.1 µM

Q: And the zone of inhibition at 1.25 µg/mL (Staphylococcus aureus [4])?
A: 5 mm

Q: What about the Ratio [5] of the same compound?
A: 4.46

Q: And the zone of inhibition at 2.5 µg/mL (Escherichia coli [6])?
A: 6 mm

Q: And the zone of inhibition at 1.25 µg/mL (Pseudomonas aeruginosa [7])?
A: 0 mm

Q: What about the Activity [8] of the same compound?
A: 83.1%

Q: And the MIC (Penicillium italicum [9])?
A: 1.25 µg/mL (≈ 4.49 µM)

Q: And the Ratio [10]?
A: 4.66

Q: And the MIC (Staphylococcus aureus [11])?
A: 0.625 µg/mL (≈ 2.25 µM)

Q: What about the zone of inhibition at 5 µg/mL (Escherichia coli [12]) of the same compound?
A: 12 mm

Q: What about the zone of inhibition at 2.5 µg/mL (Pseudomonas aeruginosa [13]) of the same compound?
A: 0 mm

Q: What about the zone of inhibition at 5 µg/mL (Bacillus subtilis [14]) of the same compound?
A: 15 mm

Q: What about the zone of inhibition at 2.5 µg/mL (Penicillium italicum [15]) of the same compound?
A: 6 mm

Q: What about the zone of inhibition at 5 µg/mL (Aspergillus fumigatus [16]) of the same compound?
A: 22 mm

Q: And the zone of inhibition at 5 µg/mL (Penicillium italicum [17])?
A: 14 mm

Q: What about the zone of inhibition at 1.25 µg/mL [18] of the same compound?
A: 8 mm

Q: What about the Activity (MC-38) of the same compound?
A: Active

Q: What about the zone of inhibition at 5 µg/mL [19] of the same compound?
A: 19 mm

Q: What about the MIC (Candida albicans [20]) of the same compound?
A: 1.25 µg/mL (≈ 4.49 µM)

Q: And the MIC [21]?
A: 0.313 µg/mL (≈ 1.12 µM)

Q: And the zone of inhibition at 5 µg/mL (Candida albicans [22])?
A: 9 mm

Q: What about the zone of inhibition at 1.25 µg/mL (Bacillus subtilis [23]) of the same compound?
A: 8 mm

Q: What about the zone of inhibition at 5 µg/mL (Staphylococcus aureus [24]) of the same compound?
A: 12 mm

Q: What about the zone of inhibition at 2.5 µg/mL (Staphylococcus aureus [25]) of the same compound?
A: 8 mm

Q: What about the zone of inhibition at 1.25 µg/mL (Penicillium italicum [26]) of the same compound?
A: 3 mm

Q: And the zone of inhibition at 2.5 µg/mL (Aspergillus fumigatus [27])?
A: 14 mm

Q: And the MIC (Bacillus subtilis [28])?
A: 0.313 µg/mL (≈ 1.12 µM)

Q: And the zone of inhibition at 2.5 µg/mL (Bacillus subtilis [29])?
A: 10 mm

Q: What about the MIC (Measles morbillivirus) of the same compound?
A: 6.01 µg/mL (≈ 21.6 µM)

Q: What about the zone of inhibition at 1.25 µg/mL (Candida albicans [30]) of the same compound?
A: 2 mm

Q: What about the zone of inhibition at 2.5 µg/mL (Candida albicans [31]) of the same compound?
A: 6 mm

Q: What about the zone of inhibition at 5 µg/mL (Pseudomonas aeruginosa [32]) of the same compound?
A: 0 mm

Q: What about the MIC (Escherichia coli [33]) of the same compound?
A: 2.5 µg/mL (≈ 8.98 µM)

Q: What about the zone of inhibition at 1.25 µg/mL (Escherichia coli [34]) of the same compound?
A: 0 mm

Q: And the zone of inhibition at 2.5 µg/mL [35]?
A: 12 mm

Q: And the MIC (Hepatitis C virus)?
A: 1.02 µg/mL (≈ 3.67 µM)

Source: ChEMBL document CHEMBL1152689, “Synthesis, tautomerism, and antimicrobial, anti-HCV, anti-SSPE, antioxidant, and antitumor activities of arylazobenzosuberones” (Bioorg Med Chem, 2009)
